Key:
Type in all cases: functional
G-401 [1] = assay: Tested in vitro against human ovarian cancer cells (G-401) for anticancer activity at dose 1 uM (Cell number 1*10 e-4)
Method in brief: (§1)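 G-401 human ovarian cancer cells seeded at 5 × 10^4 cells/mL in serum-free medium, with or without compound at 0–100 μM. Cultured 3 days at 37 °C under 5% CO₂. Living cells were counted by trypan blue dye exclusion and reported as cell number (×10^-4).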

G-401 [2] = assay: Tested in vitro against human ovarian cancer cells (G-401) for anticancer activity at dose 100 uM (Cell number 1*10 e-4); method in brief: as §1
G-401 [3] = assay: Tested in vitro against human ovarian cancer cells (G-401) for anticancer activity at dose 0 uM (Cell number 1*10 e-4); method in brief: as §1
G-401 [4] = assay: Tested in vitro against human ovarian cancer cells (G-401) for anticancer activity at dose 10 uM (Cell number 1*10 e-4); method in brief: as §1
G-401 [5] = assay: Tested in vitro against human ovarian cancer cells (G-401) for anticancer activity at dose 1 uM in presence of + beta galactosidase (Cell number 1*10 e-4)
Method in brief: (§2)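 G-401 human ovarian cancer cells seeded at 5 × 10^4 cells/mL in serum-free medium with compound (0–100 μM) plus E. coli β-galactosidase at 1 unit/mL. Cultured 3 days at 37 °C under 5% CO₂. Viable cells were counted by trypan blue exclusion and reported as cell number (×10^-4).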

G-401 [6] = assay: Tested in vitro against human ovarian cancer cells (G-401) for anticancer activity at dose 0 uM in presence of + beta galactosidase (Cell number 1*10 e-4); method in brief: as §2
G-401 [7] = assay: Tested in vitro against human ovarian cancer cells (G-401) for anticancer activity at dose 10 uM in presence of + beta galactosidase (Cell number 1*10 e-4); method in brief: as §2
G-401 [8] = assay: Tested in vitro against human ovarian cancer cells (G-401) for anticancer activity at dose 100 uM in presence of + beta galactosidase (Cell number 1*10 e-4); method in brief: as §2

SMILES | Cell number (G-401 [1]) | Cell number (G-401 [2]) | Cell number (G-401 [3]) | Cell number (G-401 [4]) | Cell number (G-401 [5]) | Cell number (G-401 [6]) | Cell number (G-401 [7]) | Cell number (G-401 [8])
Nc1ccn([C@@H]2O[C@H](CO)[C@@H](O)[C@@H]2O)c(=O)n1 [CYTARABINE] | 0 | 0 | 55 | 0 |  |  |  | 
Nc1ccn([C@@H]2O[C@H](CO[C@@H]3O[C@H](CO)[C@H](O)[C@H](O)[C@H]3O)[C@@H](O)[C@@H]2O)c(=O)n1 | 41 | 56 | 55 | 38 | 15 | 46 | 6 | 2

From ChEMBL document CHEMBL1127382, “Synthesis of N-acetylglucosamine-modified ara-C and its effect on ovarian cancer cells” (1994)
